System: MS2 coat protein
Test: apparent Kd, MS2 coat protein; higher = weaker binding; RNA-MaP array; FMN 200 µM where present
Outline: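 In 100 mM Tris-HCl pH 7.5, 80 mM KCl, 4 mM MgCl2, BSA, DTT, yeast tRNA and Tween-20, SNAP-549-labelled MS2 coat protein was titrated from 0.7 or 1.5 nM, doubling to 3 µM, over designs transcribed by stalled E. coli RNA polymerase on Illumina sequencing-chip clusters. This was done first without ligand, then with ligand held constant. After green signal was normalised to red-channel RNA signal and control-cluster median Fmax, the apparent Kd was taken as the median of filtered per-cluster binding-curve fits.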

[1] = designed as: ON switch for flavin mononucleotide, no ligand
[2] = ligand present: flavin mononucleotide, designed as: ON switch for flavin mononucleotide
[3] = designed as: OFF switch for flavin mononucleotide, no ligand
[4] = ligand present: flavin mononucleotide, designed as: OFF switch for flavin mononucleotide

Sequence	apparent Kd [1]	apparent Kd [2]	apparent Kd [3]	apparent Kd [4]
CUGAUUAUACAAGGAUAUCUUUUGUUGUUUCGACUUACAUGAGGAUCACCCAUGUUAAUAUUUUUAGAGAAGGUGUAUUUUCAG	16.8 nM	20.3 nM	–	–
AACCACCGCACGGACACGUCGAGUCAGGAUAUACAUGAGGAUCACCCAUGUGAAGGCCGGCUCAUGUAGAAGGGACAGGCGUUG	–	–	11.4 nM	15.7 nM
UGCUAGAAAGGAUAUACAUGAGGAUCACCCAUGUAACCCUAUAUGAGAGUUCCCGUUUGUAGAAGGUUCUCGUG	–	–	16.9 nM	26.5 nM
ACUUAUAGAGGAUAUACAGUAUAUUACAUGAGGAUCACCCAUGUUCUUCAAUGUAUAUAUGUAGAAGGCUAAGGAA	–	–	206 nM	541 nM
AGGAGAAAUGUAGGAUAUGGGCGGGUAUAUGGGCAAAGCGCAUAUACCCGCCCAGAAGGACAUGAGGAUCACCCAUGUUUCCCU	–	–	12.2 nM	13.3 nM
AGAAGGCUACAGAAGGGACACACACGGCGGGAGUCAGGAUAUGUAGAGAAAACGUUACAUGAGGAUCACCCAUGUAGACCUUCC	123 nM	19.9 nM	–	–
AAAUUAAGGAGAGGAUAUUGACAUGAGGAUCACCCAUGUAUUUGGGAGUGUUUACUGAAUUCUUACGAGAAGGCUUACGAAAUU	–	–	308 nM	234 nM
UGUCCAUAGCAGAAGGACAUGAAUAAACGUGAAAACAUGAGGAUCACCCAUGUAGGAUAUGCUAUGGACUAAGAGCGAAAGCUC	–	–	34.7 nM	494 nM
AGUAUGAUCCAGAAGGACAUAUGACCAAGACGAAACAUGAGGAUCACCCAUGUAGGAUAUGGAUCAUACAGGAUCGUGAGAUCA	–	–	6.14 nM	12 nM
UGGUACAUCAUAGGAUAUCGUGUGUAAACAUGAGGAUCACCCAUGUCAUACGAGAGUAUGUCGAUCGAGAAGGAUGAUGUACCU	31.2 nM	17.2 nM	–	–
GGACGUCACAUUUACAUGAGGAUCACCCAUGUCUCUUGACAUGAGGAUAUGUAUACGAAUCGUAUACAGAAGGCAUGGACGUCC	1100 nM	153 nM	–	–
AGAUGAUGAUGUUAUCUUCGUCGGACAUGAGGAUCACCCAUGUAGGAUAUGCUACUCAAAGAGUAGCAGAAGGACAUGUAUCUU	–	–	25.4 nM	113 nM
CCUCGUUGGGAGGAUAUCCUUUUGGUUGGAGGAGGAGAAGGCUCGACAUGAGGAUCACCCAUGUGGGAUUUCCU	–	–	74.8 nM	211 nM
CGCUGCCACGCAGGAUAUGCAUUGGAUUCCAAUGCAGAAGGGCGAUUACAUGAGGAUCACCCAUGUGUUGGCAGUGAAGAAGAG	1230 nM	77.9 nM	–	–
GAUGGAGAGCAGGAUAUCUUGGGUAAGCAUCAUAGAGAAGGGCUCACAUGAGGAUCACCCAUGUGGUCCAAGAA	–	–	14.2 nM	56 nM
CCGGUAAAGGAGGAUAUAGGAGUCGAUAGACACCUAGAAGGCCUGACAUGAGGAUCACCCAUGUGUCCUUCCGG	–	–	17.7 nM	76.7 nM
AAAUUGUCAGGAUAUCCUGCUAUACGCAAUAUGUAUUCACGGGAGAAGGGACAUGAGGAUCACCCAUGUUUGAA	–	–	21.5 nM	30 nM
UUUUAACAUGAGGAUCACCCAUGUGAGGAUAUCGAAAUUUUUAUUAAUAUUAAUAAAACGAGAAGGCACAUUUU	–	–	56 nM	69.3 nM
GACAUACAUGAGGAUCACCCAUGUUCAAGCGGACAAGGAUAUGUGUGGAAACCAUACUAUACAGAAGGUGUCUGUC	25.9 nM	17.1 nM	–	–
AGCUAGUCAGGAUAUACGUACAUGUCAUUAGACGUGAAGGGACAUGAGGAUCACCCAUGUAGAAGGGACUAGCA	–	–	40 nM	164 nM
GCAUCCAAAGUGAGGAUAUACCUCUGGAUACAGAGGUAGAAGGCACAUGAGGAUCACCCAUGUUCCUAGGAUGC	–	–	15.3 nM	74.2 nM
CCUCUACAUGAGGAUCACCCAUGUGAGGAUAUCAAAGCCAGAGCGGAUCUCCGGCCCAUGAGAAGGUGCAUGGA	–	–	19.8 nM	70.8 nM
CGCUAUGACAUAGGAUAUUGGUACAUGAGGAUCACCCAUGUCAACUAUGGAAUAGAAUUAGUUGACAAGAAGGAUGUGGUAGCG	47.2 nM	10.3 nM	–	–
AAAGUUGGUAGGCCCUCGGAACAUGAGGAUCACCCAUGUAAGGAGGAUAUGCCCGGUACCCGCUGGUAGAAGGCCUUAUAAGAA	–	–	7.46 nM	23.5 nM
GCCAGGAUGUGAGGAUAUGCUGAGGAUACUUCAGCAGAAGGCACAUGAGGAUCACCCAUGUACACUUAUCAUAAAUACCCUGGC	–	–	13.4 nM	16.3 nM
GAUCGACCUGAGAAGGCACAUGAGGAUCACCCAUGUUGAACCAUACAUGCCACAAAGUGGCAGUGUGAGGAUAUCAGGUCGAUC	–	–	5.81 nM	8.34 nM
AACAAACAUGAGGAUCACCCAUGUCAGGAUAUGCAAACAACAAACAACAAACAACAAAGCAGAAGGGACAACAA	–	–	23.7 nM	30.2 nM
GCCUCGCUGUGAGGAUAUUACGCCUACCGGCAAAAUGCGGUUUCAGGUCCGUAAGAAGGCACAUGAGGAUCACCCAUGUAAGAA	–	–	26.7 nM	213 nM
